Measured values reported in ChEMBL document CHEMBL5674883, “The Heterochromatin Landscape in Migrating Cells and the Importance of H3K27me3 for Associated Transcriptome Alterations” (Cells, 2018).

Columns and labels:
Format in all cases: cell-based
[1] = target: Histone-lysine N-methyltransferase EZH2 (Mus musculus) (UniProt Q61188); test: Inhibition of EZH2 in mouse B16-F1 migrating cells assessed as fold change in H3K27me3-dependent regulated Espnl-mRNA expression at 3 uM measured by […] analysis relative to control cells
Method in brief: (§1)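 Confluent B16-F1 cells on fibronectin-coated plates were scratched at multiple sites, washed once with DMEM and left to migrate 3 h in growth medium (37 °C, 7% CO2); unscratched cells served as control. GSK343 (3 µM) was added 3 h before lysis. Poly A mRNA was sequenced (RNA-seq), with 5 replicates for untreated and 3 for treated cells. Differential expression was called by linear model with batch correction, at FDR <0.05 and fold change ≥1.3.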

[2] = target: Histone-lysine N-methyltransferase EZH2 (Mus musculus) (UniProt Q61188); test: Inhibition of EZH2 in mouse B16-F1 migrating cells assessed as fold change in H3K27me3-dependent regulated Mir22hg-mRNA expression at 3 uM measured by […] analysis relative to control cells; method in brief: as §1
[3] = target: Histone-lysine N-methyltransferase EZH2 (Mus musculus) (UniProt Q61188); test: Inhibition of EZH2 in mouse B16-F1 migrating cells assessed as fold change in H3K27me3-independent regulated Bnip3-mRNA expression at 3 uM measured by […] analysis relative to control cells; method in brief: as §1
[4] = target: Histone-lysine N-methyltransferase EZH2 (Mus musculus) (UniProt Q61188); test: Inhibition of EZH2 in mouse B16-F1 migrating cells assessed as fold change in H3K27me3-independent regulated Maff-mRNA expression at 3 uM measured by […] analysis relative to control cells; method in brief: as §1
[5] = target: Histone-lysine N-methyltransferase EZH2 (Mus musculus) (UniProt Q61188); test: Inhibition of EZH2 in mouse B16-F1 migrating cells assessed as fold change in H3K27me3-independent regulated Dlx6-mRNA expression at 3 uM measured by […] analysis relative to control cells; method in brief: as §1
[6] = target: Histone-lysine N-methyltransferase EZH2 (Mus musculus) (UniProt Q61188); test: Inhibition of EZH2 in mouse B16-F1 migrating cells assessed as fold change in H3K27me3-buffered regulated Pygm-mRNA expression at 3 uM measured by […] analysis relative to control cells
Method in brief: (§2)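 Confluent B16-F1 cells on fibronectin-coated plates, cultured at 37 °C and 7% CO2, were scratched at multiple sites to induce migration. They were then held 3 h in growth medium containing 3 µM GSK343, with the inhibitor added 3 h before lysis. Unscratched cells served as controls. Poly A mRNA was analysed by RNA-seq (n=3 GSK343, n=5 controls). Linear models removed batch effects, and buffered genes were those altered only under GSK343 (FDR <0.05, fold change >1.3).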

[7] = target: Histone-lysine N-methyltransferase EZH2 (Mus musculus) (UniProt Q61188); test: Inhibition of EZH2 in mouse B16-F1 migrating cells assessed as fold change in H3K27me3-buffered regulated Rap2a-mRNA expression at 3 uM measured by […] analysis relative to control cells; method in brief: as §2
[8] = target: Histone-lysine N-methyltransferase EZH2 (Mus musculus) (UniProt Q61188); test: Inhibition of EZH2 in mouse B16-F1 migrating cells assessed as fold change in H3K27me3-buffered regulated Aldoa-mRNA expression at 3 uM measured by […] analysis relative to control cells; method in brief: as §2
[9] = target: Histone-lysine N-methyltransferase EZH2 (Mus musculus) (UniProt Q61188); test: Inhibition of EZH2 in mouse B16-F1 migrating cells assessed as fold change in H3K27me3-buffered regulated Ccdc126-mRNA expression at 3 uM measured by […] analysis relative to control cells; method in brief: as §2
[10] = target: Histone-lysine N-methyltransferase EZH2 (Mus musculus) (UniProt Q61188); test: Inhibition of EZH2 in mouse B16-F1 migrating cells assessed as fold change in H3K27me3-buffered regulated Irf1-mRNA expression at 3 uM measured by […] analysis relative to control cells; method in brief: as §2
[11] = target: Histone-lysine N-methyltransferase EZH2 (Mus musculus) (UniProt Q61188); test: Inhibition of EZH2 in mouse B16-F1 migrating cells assessed as fold change in H3K27me3-buffered regulated Clk1-mRNA expression at 3 uM measured by […] analysis relative to control cells; method in brief: as §2
[12] = target: T1, RNA polymerase II (Mus musculus) (UniProt P08775+Q8CFI7+P97760+A0A3Q4L2S8+Q80UW8+P61219+P62488+Q923G2+P60898+O08740+Q63871+P62876); test: Inhibition of RNA polymerase II in mouse B16-F1 migrating cells assessed as fold change in Mapre3-RNA stability at 0.1 mM measured by ChIP-seq analysis relative to control cells
[13] = target: T1, RNA polymerase II (Mus musculus); test: Inhibition of RNA polymerase II in mouse B16-F1 migrating cells assessed as fold change in Borcs8-RNA stability at 0.1 mM measured by […] analysis relative to control cells
Method in brief: (§3)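 Mouse B16-F1 melanoma cells grown to confluence on fibronectin in DMEM/10% FCS at 37 °C, 7% CO2. Migration induced by multiple scratches and 3 h incubation; unscratched controls. DRB 0.1 mM added 3 h before lysis. RNA from poly A-selected mRNA was sequenced (RNA-seq, three replicates per DRB group). Fold change computed for DRB-treated migrating vs DRB-treated control cells; cutoffs fold change >1.3, FDR <0.05.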

[14] = target: T1, RNA polymerase II (Mus musculus); test: Inhibition of RNA polymerase II in mouse B16-F1 migrating cells assessed as fold change in Rps15-RNA stability at 0.1 mM measured by […] analysis relative to control cells
[15] = target: T1, RNA polymerase II (Mus musculus); test: Inhibition of RNA polymerase II in mouse B16-F1 migrating cells assessed as fold change in Alg2-RNA stability at 0.1 mM measured by […] analysis relative to control cells
[16] = target: T1, RNA polymerase II (Mus musculus); test: Inhibition of RNA polymerase II in mouse B16-F1 migrating cells assessed as fold change in Cdk5rap3-RNA stability at 0.1 mM measured by […] analysis relative to control cells; method in brief: as §3
[17] = target: T1, RNA polymerase II (Mus musculus); test: Inhibition of RNA polymerase II in mouse B16-F1 migrating cells assessed as fold change in Vps72-RNA stability at 0.1 mM measured by […] analysis relative to control cells
[18] = target: T1, RNA polymerase II (Mus musculus); test: Inhibition of RNA polymerase II in mouse B16-F1 migrating cells assessed as fold change in Mad2l2-RNA stability at 0.1 mM measured by ChIP-seq analysis relative to control cells
[19] = target: T1, RNA polymerase II (Mus musculus); test: Inhibition of RNA polymerase II in mouse B16-F1 migrating cells assessed as fold change in Med25-RNA stability at 0.1 mM measured by ChIP-seq analysis relative to control cells
[20] = target: T1, RNA polymerase II (Mus musculus); test: Inhibition of RNA polymerase II in mouse B16-F1 migrating cells assessed as fold change in Chd1-RNA stability at 0.1 mM measured by ChIP-seq analysis relative to control cells
[21] = target: T1, RNA polymerase II (Mus musculus); test: Inhibition of RNA polymerase II in mouse B16-F1 migrating cells assessed as fold change in Xpo1-RNA stability at 0.1 mM measured by […] analysis relative to control cells
[22] = target: T1, RNA polymerase II (Mus musculus); test: Inhibition of RNA polymerase II in mouse B16-F1 migrating cells assessed as fold change in Nek7-RNA stability at 0.1 mM measured by ChIP-seq analysis relative to control cells
[23] = target: T1, RNA polymerase II (Mus musculus); test: Inhibition of RNA polymerase II in mouse B16-F1 migrating cells assessed as fold change in Gulp1-RNA stability at 0.1 mM measured by ChIP-seq analysis relative to control cells
[24] = target: T1, RNA polymerase II (Mus musculus); test: Inhibition of RNA polymerase II in mouse B16-F1 migrating cells assessed as fold change in Zfp280c-RNA stability at 0.1 mM measured by […] analysis relative to control cells

Histone-lysine N-methyltransferase EZH2 (Mus musculus), sequence (Q61188 whole entry): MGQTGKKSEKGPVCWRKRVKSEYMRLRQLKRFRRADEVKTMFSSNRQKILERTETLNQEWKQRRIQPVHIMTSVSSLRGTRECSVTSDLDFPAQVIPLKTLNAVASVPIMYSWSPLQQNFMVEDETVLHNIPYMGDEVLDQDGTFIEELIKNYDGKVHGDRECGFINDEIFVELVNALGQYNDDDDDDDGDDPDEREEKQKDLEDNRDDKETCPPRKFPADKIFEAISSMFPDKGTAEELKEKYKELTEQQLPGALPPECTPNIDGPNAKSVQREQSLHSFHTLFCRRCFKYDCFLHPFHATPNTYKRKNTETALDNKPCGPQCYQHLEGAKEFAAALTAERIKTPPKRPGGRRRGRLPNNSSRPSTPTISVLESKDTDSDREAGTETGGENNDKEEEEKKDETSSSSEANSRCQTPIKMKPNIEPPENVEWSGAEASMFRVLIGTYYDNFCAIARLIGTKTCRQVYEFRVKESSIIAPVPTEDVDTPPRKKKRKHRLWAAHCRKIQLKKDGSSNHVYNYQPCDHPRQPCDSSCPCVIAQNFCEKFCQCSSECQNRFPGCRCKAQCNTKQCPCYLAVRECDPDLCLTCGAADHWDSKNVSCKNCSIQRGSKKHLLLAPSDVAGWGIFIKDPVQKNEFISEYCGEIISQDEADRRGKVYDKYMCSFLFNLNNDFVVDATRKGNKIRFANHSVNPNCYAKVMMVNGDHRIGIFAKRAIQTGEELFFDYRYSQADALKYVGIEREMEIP

CCCc1cc(C)[nH]c(=O)c1CNC(=O)c1cc(-c2ccnc(N3CCN(C)CC3)c2)cc2c1cnn2C(C)C
log2FC [1]: 0.55 | log2FC [2]: 0.05 | log2FC [3]: 0.68 | log2FC [4]: 0.76 | log2FC [5]: -0.86 | log2FC [6]: 0.85 | log2FC [7]: 0.56 | log2FC [8]: 0.42 | log2FC [9]: -0.49 | log2FC [10]: -0.62 | log2FC [11]: -0.75

OC[C@H]1O[C@@H](n2cnc3cc(Cl)c(Cl)cc32)[C@H](O)[C@@H]1O
log2FC [12]: 0.77 | log2FC [13]: 0.57 | log2FC [14]: 0.53 | log2FC [15]: 0.52 | log2FC [16]: 0.49 | log2FC [17]: 0.46 | log2FC [18]: 0.43 | log2FC [19]: 0.42 | log2FC [20]: -0.56 | log2FC [21]: -0.58 | log2FC [22]: -0.66 | log2FC [23]: -0.97 | log2FC [24]: -0.98
